We go through four molecules from ChEMBL document CHEMBL2203111, “An Hsp90 modulator that exhibits a unique mechanistic profile” (Bioorg Med Chem Lett, 2012).

Active and inactive are the calls of the source. The calls are words filed in the database; no cut-off is given here. *1 amine or outer side, *2 acyl side, *3 side chain or, on linkers, in order; H or OH if unused. Where a SMILES comes first, the peptide text is derived from it. [ ]: non-standard residue; d: D form. X1 = O=C([C@H](N[*:1])[C@H](OCc1ccccc1)c1ccccc1)[*:2]; NMeV = CN[C@H](C(=O)O)C(C)C

Test [1] addresses T1, Heat shock protein HSP90 (Homo sapiens) (UniProt P07900+P08238). As to the kind of experiment: Binding affinity to HSP90 in human HCT116 cell lysates at 0.6 uM after 1 hr by Western blot based pull down assay. The class given is protein assay. Particulars: HCT-116. In short, it runs like this:
(§1)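 Biotinylated probe incubated with HCT116 cell lysate; neutravidin-agarose beads added to capture probe with bound proteins, beads washed ten times, proteins eluted in sample buffer and resolved by gel/Western blot. Controls: PEGylated biotin linker alone and DMSO.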
On the technique in general: A western blot detects proteins with antibodies after separation by electrophoresis.

Test [2] in a line: Binding affinity to N-middle domain of HSP90 expressed in BL21(DE)3 Escherichia coli cells at 5 uM after 2 hrs by Western blotting method based pull down assay.
Test [3] addresses Glyceraldehyde-3-phosphate dehydrogenase (Homo sapiens) (UniProt P04406). As to the kind of experiment: Binding affinity to glyceraldehyde-3-phosphate dehydrogenase in human HCT116 cell lysates at 0.6 uM after 1 hr using coomassie blue staining by SDS-PAGE based pull down assay. The following applies: HCT-116. In short, it runs like this:
as §1

Test [4] concerns HCT-116. As to the kind of experiment: Binding affinity to beta tubulin in human HCT116 cell lysates at 0.6 uM after 1 hr using coomassie blue staining by SDS-PAGE based pull down assay. The class given is cell-free. Summed up: as §1
Test [5] has as its system HCT-116. Nature of the test: Binding affinity to actin in human HCT116 cell lysates at 0.6 uM after 1 hr using coomassie blue staining by SDS-PAGE based pull down assay. The class given is cell-free. Summed up: as §1
The target in test [6] is T1, Heat shock protein HSP90 (Homo sapiens). As to the kind of experiment: Binding affinity to HSP90 in human HCT116 cell lysates at 0.6 uM after 1 hr using coomassie blue staining by SDS-PAGE based pull down assay. The class given is protein assay. The following applies: HCT-116. Summed up: as §1
A further test deals with Myosin-9 (Homo sapiens) (UniProt P35579). Nature of the test: Binding affinity to myosin-9 in human HCT116 cell lysates at 0.6 uM after 1 hr using coomassie blue staining by SDS-PAGE based pull down assay. Particulars: HCT-116. Summed up: as §1
Test [7] is described as follows: Inhibition of binding of recombinant HSP90 to his-tagged HER2 up to 10 uM by Western blotting analysis.
Test [8] in a line: Inhibition of binding of recombinant HSP90 to his-tagged Akt up to 10 uM by Western blotting analysis.
For test [9], the system named is HCT-116. Nature of the test: Induction of apoptosis in human HCT116 cells assessed as PARP cleavage at 50 uM after 24 hrs by Western blotting analysis. The class given is functional. In short, it runs like this:
(§2)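 HCT116 cells treated 24 hrs with compound at 0–50 µM; cell lysates analyzed by Western blot for full-length PARP (~113 kDa) and cleaved fragments, full-length PARP quantified relative to untreated cells.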

In test [10] the test system is HCT-116. As to the kind of experiment: Induction of apoptosis in human HCT116 cells assessed as PARP cleavage after 24 hrs by Western blotting analysis. The class given is functional, cell-based. Summed up: as §2
Test [11] concerns the target T1, Heat shock protein HSP90 (Homo sapiens). As to the kind of experiment: Binding affinity to HSP90 in human HCT116 cells assessed as increase in staining intensity in cytosol at 5 uM after 72 hrs by immunofluorescence staining analysis. The class given is cell-based. Particulars: HCT-116. In short, it runs like this: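 HCT116 colon cancer cells treated 72 hours (DMSO as vehicle control, 17-AAG as reference Hsp90 inhibitor); Hsp90 visualized by immunofluorescence with a polyclonal anti-Hsp90 antibody, cytosolic staining intensity compared with DMSO-treated cells.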

Test [12] can be described thus: Competitive binding affinity to N-middle domain of HSP90 expressed in BL21(DE)3 Escherichia coli cells after 1 hr by immunoblotting analysis in the presence of 2-chlorobenzyl 4-((2R,5S,8S,11S,14R)-11,14-dibenzyl-8-isobutyl-5-isopropyl-13-methyl-3,6,9,12,15-pentaoxo-1,4,7,10,13-pentaazacyclopentadecan-2-yl)butylcarbamate.

Broadly, the IC50 is the point on the concentration scale where inhibition reaches its midpoint.

Sequence of Myosin-9 (Homo sapiens) (P35579 whole entry): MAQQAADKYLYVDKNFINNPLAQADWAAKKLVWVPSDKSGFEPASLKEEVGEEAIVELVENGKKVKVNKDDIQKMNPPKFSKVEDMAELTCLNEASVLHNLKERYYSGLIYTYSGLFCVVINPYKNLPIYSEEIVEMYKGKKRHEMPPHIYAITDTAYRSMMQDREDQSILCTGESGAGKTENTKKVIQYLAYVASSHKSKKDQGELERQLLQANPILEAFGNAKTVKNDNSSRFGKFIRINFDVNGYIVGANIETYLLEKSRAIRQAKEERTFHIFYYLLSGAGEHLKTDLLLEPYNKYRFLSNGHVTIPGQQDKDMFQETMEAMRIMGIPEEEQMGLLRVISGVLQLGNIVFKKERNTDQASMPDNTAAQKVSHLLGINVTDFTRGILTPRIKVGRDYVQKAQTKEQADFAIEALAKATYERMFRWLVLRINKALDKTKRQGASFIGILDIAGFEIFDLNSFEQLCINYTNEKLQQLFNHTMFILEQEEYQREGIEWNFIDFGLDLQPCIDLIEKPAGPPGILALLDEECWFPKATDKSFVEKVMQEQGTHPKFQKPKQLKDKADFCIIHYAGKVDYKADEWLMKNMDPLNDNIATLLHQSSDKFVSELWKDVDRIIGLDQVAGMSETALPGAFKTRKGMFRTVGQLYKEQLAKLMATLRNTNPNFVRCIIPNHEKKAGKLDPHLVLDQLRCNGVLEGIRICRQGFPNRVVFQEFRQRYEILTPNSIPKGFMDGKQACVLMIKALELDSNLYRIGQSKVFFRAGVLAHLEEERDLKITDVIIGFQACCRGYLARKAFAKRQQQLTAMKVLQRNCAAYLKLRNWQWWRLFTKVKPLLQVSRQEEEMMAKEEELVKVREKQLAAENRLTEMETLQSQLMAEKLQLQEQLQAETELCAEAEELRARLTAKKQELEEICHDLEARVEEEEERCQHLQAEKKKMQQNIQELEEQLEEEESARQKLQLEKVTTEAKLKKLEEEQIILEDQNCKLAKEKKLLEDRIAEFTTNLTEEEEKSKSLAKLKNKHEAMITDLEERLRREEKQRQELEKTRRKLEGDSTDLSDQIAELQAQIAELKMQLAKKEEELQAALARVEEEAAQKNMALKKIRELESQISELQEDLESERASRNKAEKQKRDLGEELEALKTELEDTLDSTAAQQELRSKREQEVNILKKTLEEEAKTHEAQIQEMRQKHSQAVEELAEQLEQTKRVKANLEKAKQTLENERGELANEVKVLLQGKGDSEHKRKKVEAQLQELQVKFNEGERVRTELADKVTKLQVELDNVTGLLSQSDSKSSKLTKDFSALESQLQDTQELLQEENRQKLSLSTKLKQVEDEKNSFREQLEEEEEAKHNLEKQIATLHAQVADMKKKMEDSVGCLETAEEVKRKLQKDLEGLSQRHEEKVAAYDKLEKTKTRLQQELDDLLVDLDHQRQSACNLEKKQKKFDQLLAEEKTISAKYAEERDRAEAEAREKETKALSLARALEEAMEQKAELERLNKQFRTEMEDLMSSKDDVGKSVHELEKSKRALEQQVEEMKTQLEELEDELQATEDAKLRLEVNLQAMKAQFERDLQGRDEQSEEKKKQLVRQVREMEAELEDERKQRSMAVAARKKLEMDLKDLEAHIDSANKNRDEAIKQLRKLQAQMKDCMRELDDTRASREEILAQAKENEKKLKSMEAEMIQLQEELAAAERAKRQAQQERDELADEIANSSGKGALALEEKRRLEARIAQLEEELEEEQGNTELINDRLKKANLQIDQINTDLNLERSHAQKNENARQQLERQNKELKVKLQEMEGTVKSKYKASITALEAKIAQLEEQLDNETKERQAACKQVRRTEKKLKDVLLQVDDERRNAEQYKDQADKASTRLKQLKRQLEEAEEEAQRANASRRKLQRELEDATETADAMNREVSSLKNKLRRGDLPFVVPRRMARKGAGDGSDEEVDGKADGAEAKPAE
Sequence of Glyceraldehyde-3-phosphate dehydrogenase (Homo sapiens) (P04406 2-335 limits assumed): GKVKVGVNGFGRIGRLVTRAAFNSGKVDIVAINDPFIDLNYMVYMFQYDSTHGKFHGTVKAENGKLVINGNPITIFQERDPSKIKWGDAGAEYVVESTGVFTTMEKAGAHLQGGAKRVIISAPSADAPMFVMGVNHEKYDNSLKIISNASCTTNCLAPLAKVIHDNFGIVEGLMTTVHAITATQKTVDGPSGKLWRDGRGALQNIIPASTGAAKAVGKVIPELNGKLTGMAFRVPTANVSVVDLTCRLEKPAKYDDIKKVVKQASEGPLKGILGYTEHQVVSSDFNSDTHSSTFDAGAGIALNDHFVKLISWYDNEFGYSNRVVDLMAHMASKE

As for `CC(C)C[C@@H]1NC(=O)[C@H](CCCCNC(=O)CCOCCOCCOCCOCCNC(=O)CCCC[C@@H]2SC[C@@H]3NC(=O)N[C@@H]32)NC(=O)[C@@H](CCCCNC(=O)OCc2ccccc2Cl)NC(=O)[C@@H](Cc2ccccc2)N(C)C(=O)[C@H](Cc2ccccc2)NC1=O`, the result (in test [1]; in test [2]; in test [3]; with HCT-116 [4]; with HCT-116 [5]; in test [6]) was Active. For the same molecule, the outcome at Myosin-9 (Homo sapiens) was Active.
`CC(C)[C@@H]1NC(=O)[C@@H](CCCCNC(=O)OCc2ccccc2Cl)NC(=O)[C@@H](Cc2ccccc2)N(C)C(=O)[C@H](Cc2ccccc2)NC(=O)[C@H](CCCCNC(=O)CCOCCOCCOCCOCCNC(=O)CCCC[C@@H]2SC[C@@H]3NC(=O)N[C@@H]32)NC1=O`: the outcome (in [1]; in test [3]; in the test on HCT-116 [4]; in the test on HCT-116 [5]; in test [6]; on Myosin-9 (Homo sapiens)) was inactive.
As to `CC(C)C[C@@H]1NC(=O)[C@H](C(C)C)NC(=O)[C@@H](CCCCNC(=O)OCc2ccccc2Cl)NC(=O)[C@@H](Cc2ccccc2)N(C)C(=O)[C@H](Cc2ccccc2)NC1=O`, the inhibition entry in test [7] and in test [8] was “inactive” throughout. In addition, the Activity was 48% in the test on HCT-116 [9] and “Dose-dependent effect” in the test on HCT-116 [10]. For the same molecule, the result in test [11] was Active. The IC50 in test [12] worked out at 6.2 µM.
With `CC(C)C[C@@H]1NC(=O)[C@H](C(C)C)N(C)C(=O)[C@@H](CC(C)C)NC(=O)[C@@H](Cc2ccccc2)NC(=O)[C@@H]([C@H](OCc2ccccc2)c2ccccc2)NC1=O` (cyclo(L[X1][dF][dL][NMeV])), the result in test [11] was Active. The IC50 in test [12] was determined as 1.9 µM.
